In ChEMBL document CHEMBL3272207, “Structure-activity relationship in cinnamamides. 2. Synthesis and pharmacological evaluation of some (E)- and (Z)-N-alkyl-alpha, beta-dimethylcinnamamides substituted on the phenyl group” (J Med Chem, 1977):
The source made the active and inactive calls. No cut-off for these calls is given here.

How the values were obtained:
Mus musculus [1] = assay: Behavioral toxicity in po dosed albino Icem-CET (SPF Caw) mouse assessed as reduction in locomotor activity by Irwin's test; assay type: organism-based; conditions: in vivo
Mus musculus [2] = assay: Behavioral toxicity in po dosed albino Icem-CET (SPF Caw) mouse assessed as tremors by Irwin's test; assay type: organism-based; conditions: in vivo
[3] = Behavioral toxicity in po dosed albino Icem-CET (SPF Caw) mouse measured up to 7 days by Irwin's test; assay type: organism-based; conditions: in vivo
Mus musculus [4] = assay: Behavioral toxicity in po dosed albino Icem-CET (SPF Caw) mouse assessed as positional passivity by Irwin's test; assay type: organism-based; conditions: in vivo
Mus musculus [5] = assay: Anticonvulsant activity in po dosed albino Icem-CET (SPF Caw) mouse assessed as inhibition of pentylenetetrazole-induced maximal extensor seizures compound administered 30 mins prior challenge; assay type: functional
How it was run: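 Pentylenetetrazole antagonism in male Icem-CET (SPF Caw) mice, 17-22 g, fasted 9 h. Compound in 0.5% Methocel was given by gavage (0.2 ml/10 g) at 4-5 doses, 20 mice per dose, 30 min before pentylenetetrazole 130 mg/kg ip. Prevention of maximal extensor seizures was scored. ED50 was calculated by probit analysis, with fiducial limits at p = 0.05.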

Mus musculus [6] = assay: Toxicity in po dosed albino Icem-CET (SPF Caw) mouse assessed as impairment of pinna by Irwin's test; assay type: organism-based; conditions: in vivo
Mus musculus [7] = assay: Toxicity in po dosed albino Icem-CET (SPF Caw) mouse assessed as impairment of corneal reflexes by Irwin's test; assay type: organism-based, Cornea; conditions: in vivo
Mus musculus [8] = assay: Anticonvulsant activity in albino Icem-CET (SPF Caw) mouse assessed as inhibition of pentylenetetrazole-induced maximal extensor seizures at 100 mg/kg, po administered 30 mins prior challenge; assay type: functional, organism-based; set-up: dose 100 mg/kg
How it was run: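 Single-dose screen at 100 mg/kg by gavage in 0.5% Methocel in fasted male Icem-CET (SPF Caw) mice, 17-22 g. Dosing was 30 min before pentylenetetrazole 130 mg/kg ip, and prevention of maximal extensor seizures was scored.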

Mus musculus [9] = assay: Behavioral toxicity in albino Icem-CET (SPF Caw) mouse assessed as clonic type convulsion at 25 to 800 mg/kg, po by Irwin's test; assay type: organism-based; set-up: dose 25-800 mg/kg, route oral; conditions: in vivo
Mus musculus [10] = assay: Behavioral toxicity in albino Icem-CET (SPF Caw) mouse assessed as tremors at 25 to 800 mg/kg, po by Irwin's test; assay type: organism-based; set-up: dose 25-800 mg/kg, route oral; conditions: in vivo
Mus musculus [11] = assay: Toxicity in po dosed albino Icem-CET (SPF Caw) mouse assessed as clonic type convulsion by Irwin's test; assay type: organism-based; conditions: in vivo
How it was run: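 Irwin test in fasted (9 h) male Icem-CET (SPF Caw) mice, 17-22 g. Oral gavage of a 0.5% Methocel suspension at screening doses of 25-800 mg/kg. Clonic-type convulsions were scored as the minimum effective dose.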

[12] = Toxicity in po dosed albino Icem-CET (SPF Caw) mouse assessed as mortality measured after 24 to 72 hrs; assay type: organism-based; conditions: in vivo
Mus musculus [13] = assay: Toxicity in albino Icem-CET (SPF Caw) mouse assessed as clonic type convulsion at 200 to 800 mg/kg, po measured after 90 mins by Irwin's test; assay type: organism-based; set-up: dose 200-800 mg/kg, route oral; conditions: in vivo, 1.5 h
Mus musculus [14] = assay: Behavioral toxicity in albino Icem-CET (SPF Caw) mouse assessed as tremor at 200 to 800 mg/kg, po measured after 90 mins by Irwin's test; assay type: organism-based; set-up: dose 200-800 mg/kg, route oral; conditions: in vivo, 1.5 h
Mus musculus [15] = assay: Behavioral toxicity in albino Icem-CET (SPF Caw) mouse assessed as positional passivity at 25 to 800 mg/kg, po measured up to 90 mins by Irwin's test; assay type: organism-based; set-up: dose 25-800 mg/kg, route oral; conditions: in vivo, 1.5 h
Mus musculus [16] = assay: Behavioral toxicity in albino Icem-CET (SPF Caw) mouse assessed as twitches at 200 to 800 mg/kg, po measured after 90 mins by Irwin's test; assay type: organism-based; set-up: dose 200-800 mg/kg, route oral; conditions: in vivo, 1.5 h
Mus musculus [17] = assay: Behavioral toxicity in albino Icem-CET (SPF Caw) mouse assessed as positional passivity at 25 to 800 mg/kg, po by Irwin's test; assay type: organism-based; set-up: dose 25-800 mg/kg, route oral; conditions: in vivo

Row | SMILES | ED50 (Mus musculus [1]) | ED50 (Mus musculus [2]) | LD50 at 168 h [3] | ED50 (Mus musculus [4]) | ED50 (Mus musculus [5]) | other results
1 | C/C(C(=O)NC1CC1)=C(/C)c1ccccc1 | 100 mg/kg | 150 mg/kg | 500 mg/kg | 250 mg/kg |  | 
2 | C=CCNC(=O)/C(C)=C(\C)c1ccc(Cl)cc1 | 70 mg/kg | 70 mg/kg | 300 mg/kg | 90 mg/kg |  | 
3 | C#CCNC(=O)/C(C)=C(\C)c1ccc(F)cc1 | 100 mg/kg | 100 mg/kg | 240 mg/kg | 200 mg/kg | 22.8 mg/kg | Activity (Mus musculus [6]): Toxic; Activity (Mus musculus [7]): Toxic
4 | C/C(C(=O)NC1CC1)=C(\C)c1ccc(C)cc1 | 280 mg/kg |  | > 800 mg/kg | 500 mg/kg |  | Activity (Mus musculus [8]): inactive; Activity (Mus musculus [9]): Non-toxic; Activity (Mus musculus [10]): Non-toxic
5 | C=CCNC(=O)/C(C)=C(/C)c1ccc(F)cc1 | 270 mg/kg | 250 mg/kg | 400 mg/kg | 300 mg/kg |  | Activity (Mus musculus [6]): Toxic; Activity (Mus musculus [8]): inactive; MED (Mus musculus [11]): 800 mg/kg; Activity (Mus musculus [7]): Toxic
6 | C=CCNC(=O)/C(C)=C(\C)c1ccc(Br)cc1 | 120 mg/kg | 500 mg/kg | 600 mg/kg | 500 mg/kg | 33.7 mg/kg | 
7 | C#CCNC(=O)/C(C)=C(\C)c1ccc(C)cc1 | 120 mg/kg | 150 mg/kg | > 800 mg/kg | 200 mg/kg | 86.4 mg/kg | 
8 | C/C(C(=O)NC1CC1)=C(/C)c1ccc(Br)cc1 | 100 mg/kg | 130 mg/kg |  | 600 mg/kg | 8.2 mg/kg | LD50 [12]: 200 mg/kg
9 | O=C1NC(=O)C(c2ccccc2)(c2ccccc2)N1 [PHENYTOIN] | 150 mg/kg | 250 mg/kg |  |  |  | Activity (Mus musculus [13]): Non-toxic; Activity (Mus musculus [14]): Non-toxic; Activity (Mus musculus [15]): Non-toxic; Activity (Mus musculus [16]): Non-toxic
10 | COc1ccc(/C(C)=C(/C)C(=O)NC2CC2)cc1 | 300 mg/kg | 300 mg/kg | 450 mg/kg |  |  | Activity (Mus musculus [8]): inactive; Activity (Mus musculus [17]): Non-toxic; MED (Mus musculus [11]): 400 mg/kg
11 | C#CCNC(=O)/C(C)=C(\C)c1cc(OC)c(OC)c(OC)c1 | 160 mg/kg | 150 mg/kg | 500 mg/kg | 300 mg/kg | 53.1 mg/kg | 
12 | C/C(C(=O)NC1CC1)=C(/C)c1ccc(F)cc1 | 110 mg/kg | 70 mg/kg | 300 mg/kg | 200 mg/kg | 25 mg/kg | Activity (Mus musculus [6]): Toxic; Activity (Mus musculus [7]): Toxic
13 | C/C(C(=O)NC1CC1)=C(/C)c1ccc(C)cc1 | 110 mg/kg | 150 mg/kg | > 800 mg/kg | 300 mg/kg |  | Activity (Mus musculus [8]): inactive
14 | C=CCNC(=O)/C(C)=C(\C)c1cc(OC)c(OC)c(OC)c1 | 110 mg/kg | 190 mg/kg | 600 mg/kg | 280 mg/kg |  | Activity (Mus musculus [8]): inactive
15 | C/C(C(=O)NC1CC1)=C(\C)c1ccc(Cl)cc1 | 170 mg/kg | 600 mg/kg | 450 mg/kg |  |  | Activity (Mus musculus [9]): Non-toxic; Activity (Mus musculus [17]): Non-toxic
16 | C#CCNC(=O)/C(C)=C(\C)c1ccc(OC)cc1 | 150 mg/kg | 150 mg/kg | > 800 mg/kg | 400 mg/kg | 112 mg/kg | 
17 | C#CCNC(=O)/C(C)=C(\C)c1ccc(Cl)cc1 | 60 mg/kg | 200 mg/kg |  | 400 mg/kg |  | LD50 [12]: 140 mg/kg
